In brackets after ≈: the same amount, converted by molar mass.
How the values were obtained:
[1] = tested on: Escherichia coli; assay: Antibacterial activity against Escherichia coli EMBLC-1 by microplate assay; format: functional
[2] = tested on: Staphylococcus aureus; assay: Antibacterial activity against Staphylococcus aureus EMBLC-2 by microplate assay; format: functional
[3] = tested on: Aeromonas hydrophila; assay: Antibacterial activity against Aeromonas hydrophila QDIO-1 by microplate assay; format: functional
[4] = tested on: Edwardsiella tarda; assay: Antibacterial activity against Edwardsiella tarda QDIO-2 by microplate assay; format: functional
[5] = tested on: Micrococcus luteus; assay: Antibacterial activity against Micrococcus luteus QDIO-3 by microplate assay; format: functional
[6] = tested on: Pseudomonas aeruginosa; assay: Antibacterial activity against Pseudomonas aeruginosa QDIO-4 by microplate assay; format: functional
[7] = tested on: Vibrio alginolyticus; assay: Antibacterial activity against Vibrio alginolyticus QDIO-5 by microplate assay; format: functional
[8] = tested on: Vibrio anguillarum; assay: Antibacterial activity against Vibrio anguillarum QDIO-6 by microplate assay; format: functional
[9] = tested on: Vibrio harveyi; assay: Antibacterial activity against Vibrio harveyi QDIO-7 by microplate assay; format: functional
[10] = tested on: Vibrio parahaemolyticus; assay: Antibacterial activity against Vibrio parahaemolyticus QDIO-8 by microplate assay; format: functional
[11] = tested on: Alternaria brassicae; assay: Antifungal activity against Alternaria brassicae QDAU-1 by microplate assay; format: functional
Summary of the method: (§1)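 Phytopathogenic fungal strains came from a research group at Qingdao Agricultural University and are kept at the Key Laboratory of Experimental Marine Biology, Institute of Oceanology, CAS. Tested by microplate assay with amphotericin B as the positive control.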

[12] = tested on: Colletotrichum gloeosporioides; assay: Antifungal activity against Colletotrichum gloeosporioides QDAU-2 by microplate assay; format: functional; summary of the method: as §1
[13] = tested on: Gaeumannomyces graminis; assay: Antifungal activity against Gaeumannomyces graminis QDAU-3 by microplate assay; format: functional; summary of the method: as §1
[14] = Toxicity in brine shrimp; format: organism-based; conditions: artemia salina, in vivo; read-out: LD50 (the source's name)

Compound	MIC [1] [µg/mL]	MIC [2] [µg/mL]	MIC [3] [µg/mL]	MIC [4] [µg/mL]	MIC [5] [µg/mL]	MIC [6] [µg/mL]	MIC [7] [µg/mL]	MIC [8] [µg/mL]	MIC [9] [µg/mL]	MIC [10] [µg/mL]	MIC [11] [µg/mL]	MIC [12] [µg/mL]	MIC [13] [µg/mL]	LC50 [14] [µg/mL]
Cc1ccc([C@@]2(C)CCC(=O)O2)c(O)c1	32 (≈ 155 µM)	32 (≈ 155 µM)	> 32	> 32	> 32	> 32	> 32	> 32	4 (≈ 19.4 µM)	> 32	> 32	32 (≈ 155 µM)	32 (≈ 155 µM)	> 10
C=C(CCCC(C)C)c1ccc(C(=O)O)cc1O	> 32	32 (≈ 129 µM)	> 32	> 32	> 32	> 32	> 32	> 32	4 (≈ 16.1 µM)	32 (≈ 129 µM)	> 32	> 32	0.5 (≈ 2.01 µM)	> 10
CC(C)CCC[C@](C)(O)c1ccc(C(=O)O)cc1O	> 32	32 (≈ 120 µM)	> 32	32 (≈ 120 µM)	> 32	> 32	> 32	32 (≈ 120 µM)	4 (≈ 15 µM)	4 (≈ 15 µM)	> 32	32 (≈ 120 µM)	0.5 (≈ 1.88 µM)	> 10
C/C(=C\CCC(C)C)c1ccc(Cc2c(C)cc(Oc3cc(C)cc(O)c3)cc2O)cc1O	32 (≈ 71.7 µM)	> 32	> 32	> 32	8 (≈ 17.9 µM)	4 (≈ 8.96 µM)	8 (≈ 17.9 µM)	32 (≈ 71.7 µM)	> 32	32 (≈ 71.7 µM)	32 (≈ 71.7 µM)	32 (≈ 71.7 µM)	32 (≈ 71.7 µM)	> 10
C[C@@H]1[C@H](O)[C@@H](C)/C=C/C=C/C=C/C=C/C=C/C=C/C=C/[C@H](O[C@@H]2O[C@H](C)[C@@H](O)[C@H](N)[C@@H]2O)C[C@@H]2O[C@](O)(C[C@@H](O)C[C@@H](O)[C@H](O)CC[C@@H](O)C[C@@H](O)CC(=O)O[C@H]1C)C[C@H](O)[C@H]2C(=O)O [AMPHOTERICIN B]											32 (≈ 34.6 µM)	32 (≈ 34.6 µM)	64 (≈ 69.3 µM)	
CC(C)C(O)CC[C@](C)(O)c1ccc(C(=O)O)cc1O (some centres undefined)	> 32	32 (≈ 113 µM)	32 (≈ 113 µM)	> 32	> 32	> 32	> 32	> 32	8 (≈ 28.3 µM)	32 (≈ 113 µM)	> 32	> 32	> 32	> 10
CC(C)(O)CCC[C@](C)(O)c1ccc(C(=O)O)cc1O	32 (≈ 113 µM)	> 32	32 (≈ 113 µM)	> 32	> 32	> 32	> 32	32 (≈ 113 µM)	> 32	32 (≈ 113 µM)	> 32	> 32	> 32	> 10
Cc1cc(O)cc(Oc2cc(C)cc(OCc3ccc([C@@](C)(O)CCCC(C)C)c(O)c3)c2)c1	> 32	> 32	> 32	> 32	1 (≈ 2.15 µM)	32 (≈ 68.9 µM)	2 (≈ 4.3 µM)	> 32	> 32	> 32	0.5 (≈ 1.08 µM)	> 32	32 (≈ 68.9 µM)	> 10
C=C(C)CCC[C@](C)(O)c1ccc(C(=O)O)cc1O [11-DEHYDROSYDONIC ACID]	> 32	32 (≈ 121 µM)	> 32	> 32	32 (≈ 121 µM)	> 32	> 32	> 32	4 (≈ 15.1 µM)	32 (≈ 121 µM)	> 32	32 (≈ 121 µM)	> 32	> 10
O=C(N[C@H](CO)[C@H](O)c1ccc([N+](=O)[O-])cc1)C(Cl)Cl [CHLORAMPHENICOL]	4 (≈ 12.4 µM)	0.5 (≈ 1.55 µM)	4 (≈ 12.4 µM)	8 (≈ 24.8 µM)	8 (≈ 24.8 µM)	8 (≈ 24.8 µM)	0.5 (≈ 1.55 µM)	0.5 (≈ 1.55 µM)	4 (≈ 12.4 µM)	0.5 (≈ 1.55 µM)				
CC(C)CCC[C@](C)(O)c1ccc(COC(=O)c2ccc([C@@](C)(O)CCCC(C)C)c(O)c2)cc1O	> 32	> 32	> 32	8 (≈ 16 µM)	> 32	> 32	> 32	> 32	> 32	32 (≈ 63.9 µM)	32 (≈ 63.9 µM)	> 32	> 32	> 10

Source: ChEMBL document CHEMBL3576803, “Antimicrobial Phenolic Bisabolanes and Related Derivatives from Penicillium aculeatum SD-321, a Deep Sea Sediment-Derived Fungus” (J Nat Prod, 2015)
